Assay results as given in ChEMBL document CHEMBL1145212, “Fluorinated diaryl sulfides as serotonin transporter ligands: synthesis, structure-activity relationship study, and in vivo evaluation of fluorine-18-labeled compounds as PET imaging agents” (J Med Chem, 2005).

How the values were obtained:
Settings in all cases: tested as the 18F-labelled form
Rattus norvegicus [1] = organism: Rattus norvegicus; test: Regional uptake of [18F]AFA in striatum of rat pretreated with compound 7c; n=3; assay type: functional, organism-based
[2] = biological target: Sodium-dependent serotonin transporter (Rattus norvegicus) (UniProt P31652); test: Specific binding of [18F]AFA in rat hippocampus after citalopram treatment; n=3; assay type: functional, tissue-based
Chain of Sodium-dependent serotonin transporter (Rattus norvegicus) (P31652 whole entry): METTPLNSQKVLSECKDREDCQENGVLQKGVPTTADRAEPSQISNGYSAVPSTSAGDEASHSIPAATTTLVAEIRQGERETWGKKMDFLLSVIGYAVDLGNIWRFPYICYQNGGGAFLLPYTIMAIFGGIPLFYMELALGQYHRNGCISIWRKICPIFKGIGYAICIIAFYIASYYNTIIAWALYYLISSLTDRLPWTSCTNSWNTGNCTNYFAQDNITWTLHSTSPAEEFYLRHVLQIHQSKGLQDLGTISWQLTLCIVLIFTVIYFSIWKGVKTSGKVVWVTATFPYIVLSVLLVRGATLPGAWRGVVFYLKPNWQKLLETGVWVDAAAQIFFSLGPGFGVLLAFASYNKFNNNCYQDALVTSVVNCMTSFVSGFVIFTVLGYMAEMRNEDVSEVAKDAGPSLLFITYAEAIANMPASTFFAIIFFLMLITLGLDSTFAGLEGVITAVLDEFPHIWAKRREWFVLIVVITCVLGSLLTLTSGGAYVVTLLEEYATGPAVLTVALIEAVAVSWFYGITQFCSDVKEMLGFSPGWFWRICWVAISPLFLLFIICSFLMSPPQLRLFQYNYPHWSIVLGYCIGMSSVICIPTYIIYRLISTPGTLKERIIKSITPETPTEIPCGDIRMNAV
Summary of the method: (§1)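 Rats, three per group, were pretreated iv with blocker at 2 mg/kg in saline, or with saline as control, 10–15 min before tail-vein F-18 radioligand (about 20 µCi). Killed at 60 min and regional %ID/g determined. Specific binding = (region activity − cerebellum activity)/cerebellum activity; mean ± SD.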

Rattus norvegicus [3] = organism: Rattus norvegicus; test: Regional uptake of [18F]AFA in striatum of rat pretreated with compound nisoxetine; n=3; assay type: functional, organism-based
Summary of the method: (§2)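 Male Sprague-Dawley rats, three per group, received blocker (2 mg/kg iv in saline) or saline only (controls) 10–15 min before about 20 µCi of tail-vein F-18 radioligand. Killed 60 min after tracer. Blood and brain regions weighed and gamma-counted. %ID/g was decay- and tail-corrected; mean ± SD.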

Rattus norvegicus [4] = organism: Rattus norvegicus; test: Regional uptake of [18F]AFA in cerebellum of rat pretreated with compound nisoxetine; n=3; assay type: functional, organism-based; summary of the method: as §2
[5] = biological target: Sodium-dependent serotonin transporter (Rattus norvegicus) (UniProt P31652); test: Specific binding of [18F]AFA in rat thalamus after citalopram treatment; n=3; assay type: functional, tissue-based; summary of the method: as §1
[6] = biological target: Sodium-dependent serotonin transporter (Rattus norvegicus) (UniProt P31652); test: Specific binding in rat hypothalamus at 60 min postinjection in vivo; assay type: functional, organism-based
Summary of the method: (§3)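 Male Sprague-Dawley rats, n=3 per time point, received about 20 µCi of F-18 radioligand in saline iv by tail vein and were killed at 10–120 min. %ID/g was measured with decay and tail-residual correction. Hypothalamic specific binding = (%ID/g hypothalamus − %ID/g cerebellum)/%ID/g cerebellum; mean ± SD.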

Rattus norvegicus [7] = organism: Rattus norvegicus; test: Regional uptake of [18F]AFA in thalamus of rat pretreated with compound 7c; n=3; assay type: functional, organism-based
Rattus norvegicus [8] = organism: Rattus norvegicus; test: Regional uptake of [18F]AFA in frontal cortex of rat pretreated with compound GBR-12935; n=3; assay type: functional, organism-based; summary of the method: as §2
Rattus norvegicus [9] = organism: Rattus norvegicus; test: Regional uptake of [18F]-AFA in blood of rat pretreated with compound GBR-12935; n=3; assay type: functional, organism-based; summary of the method: as §2
Rattus norvegicus [10] = organism: Rattus norvegicus; test: Regional uptake of [18F]AFA in cerebellum of rat pretreated with compound citalopram; n=3; assay type: functional, organism-based; summary of the method: as §2
Rattus norvegicus [11] = organism: Rattus norvegicus; test: Regional uptake of [18F]AFA in frontal cortex of rat pretreated with compound nisoxetine; n=3; assay type: functional, organism-based; summary of the method: as §2
[12] = biological target: Sodium-dependent serotonin transporter (Rattus norvegicus) (UniProt P31652); test: Specific binding in rat hypothalamus at 120 min postinjection in vivo; assay type: functional, organism-based; summary of the method: as §3
Rattus norvegicus [13] = organism: Rattus norvegicus; test: Regional uptake of [18F]AFA in thalamus of rat pretreated with compound nisoxetine; n=3; assay type: functional, organism-based; summary of the method: as §2
[14] = biological target: Sodium-dependent serotonin transporter (Rattus norvegicus) (UniProt P31652); test: Specific binding of [18F]AFA in rat frontal cortex after GBR-12935 treatment; n=3; assay type: functional, tissue-based; summary of the method: as §1
[15] = biological target: Sodium-dependent serotonin transporter (Rattus norvegicus) (UniProt P31652); test: Specific binding in rat hypothalamus at 30 min postinjection in vivo; assay type: functional, organism-based; summary of the method: as §3
[16] = biological target: Sodium-dependent serotonin transporter (Rattus norvegicus) (UniProt P31652); test: Specific binding of [18F]AFA in rat frontal cortex after citalopram treatment; n=3; assay type: functional, tissue-based; summary of the method: as §1
[17] = biological target: Sodium-dependent serotonin transporter (Rattus norvegicus) (UniProt P31652); test: Specific binding of [18F]AFA in rat thalamus after nisoxetine treatment; n=3; assay type: functional, tissue-based; summary of the method: as §1
Rattus norvegicus [18] = organism: Rattus norvegicus; test: Regional uptake of [18F]AFA in hypothalamus of rat pretreated with compound 7c; n=3; assay type: functional, organism-based
Rattus norvegicus [19] = organism: Rattus norvegicus; test: Regional uptake of [18F]AFA in blood of rat pretreated with compound 7c; n=3; assay type: functional, organism-based
[20] = biological target: Sodium-dependent serotonin transporter (Rattus norvegicus) (UniProt P31652); test: Specific binding in rat hypothalamus at 10 min postinjection in vivo; assay type: functional, organism-based; summary of the method: as §3
[21] = biological target: Sodium-dependent serotonin transporter (Rattus norvegicus) (UniProt P31652); test: Specific binding of [18F]-AFA in rat striatum after nisoxetine treatment; n=3; assay type: functional, tissue-based; summary of the method: as §1
[22] = biological target: Sodium-dependent serotonin transporter (Rattus norvegicus) (UniProt P31652); test: Specific binding of [18F]AFA in rat hippocampus after nisoxetine treatment; n=3; assay type: functional, tissue-based; summary of the method: as §1
Rattus norvegicus [23] = organism: Rattus norvegicus; test: Regional uptake of [18F]-AFA in frontal cortex of rat pretreated with compound 7c; n=3; assay type: functional, organism-based
Rattus norvegicus [24] = organism: Rattus norvegicus; test: Regional uptake of [18F]AFA in thalamus of rat pretreated with compound GBR-12935; n=3; assay type: functional, organism-based; summary of the method: as §2
Rattus norvegicus [25] = organism: Rattus norvegicus; test: Regional uptake of [18F]-AFA in striatum of rat pretreated with compound GBR-12935; n=3; assay type: functional, organism-based; summary of the method: as §2
Rattus norvegicus [26] = organism: Rattus norvegicus; test: Regional uptake of [18F]AFA in thalamus of rat pretreated with compound citalopram; n=3; assay type: functional, organism-based; summary of the method: as §2
Rattus norvegicus [27] = organism: Rattus norvegicus; test: Regional uptake of [18F]AFA in cerebellum of rat pretreated with compound GBR-12935; n=3; assay type: functional, organism-based; summary of the method: as §2
Rattus norvegicus [28] = organism: Rattus norvegicus; test: Regional uptake of [18F]AFA in hippocampus of rat pretreated with compound citalopram; n=3; assay type: functional, organism-based; summary of the method: as §2
[29] = biological target: Sodium-dependent serotonin transporter (Rattus norvegicus) (UniProt P31652); test: Specific binding of [18F]-AFA in rat striatum after citalopram treatment; n=3; assay type: functional, tissue-based; summary of the method: as §1
Rattus norvegicus [30] = organism: Rattus norvegicus; test: Regional uptake of [18F]-AFA in hypothalamus of rat pretreated with compound nisoxetine; n=3; assay type: functional, organism-based; summary of the method: as §2
[31] = biological target: Sodium-dependent serotonin transporter (Rattus norvegicus) (UniProt P31652); test: Specific binding of [18F]AFA in rat thalamus after GBR-12935 treatment; n=3; assay type: functional, tissue-based; summary of the method: as §1
Rattus norvegicus [32] = organism: Rattus norvegicus; test: Regional uptake of [18F]AFA in striatum of rat pretreated with compound citalopram; n=3; assay type: functional, organism-based; summary of the method: as §2
[33] = biological target: Sodium-dependent serotonin transporter (Rattus norvegicus) (UniProt P31652); test: Specific binding in rat hypothalamus at 90 min postinjection in vivo; assay type: functional, organism-based; summary of the method: as §3
[34] = biological target: Sodium-dependent serotonin transporter (Rattus norvegicus) (UniProt P31652); test: Specific binding of [18F]AFA in rat hypothalamus after GBR-12935 treatment; n=3; assay type: functional, tissue-based; summary of the method: as §1
[35] = biological target: Sodium-dependent serotonin transporter (Rattus norvegicus) (UniProt P31652); test: Specific binding of [18F]AFA in rat striatum after GBR-12935 treatment; n=3; assay type: functional, tissue-based; summary of the method: as §1
[36] = biological target: Sodium-dependent serotonin transporter (Rattus norvegicus) (UniProt P31652); test: Specific binding of [18F]AFA in rat hypothalamus after citalopram treatment; n=3; assay type: functional, tissue-based; summary of the method: as §1
Rattus norvegicus [37] = organism: Rattus norvegicus; test: Regional uptake of [18F]AFA in frontal cortex of rat pretreated with compound citalopram; n=3; assay type: functional, organism-based; summary of the method: as §2
Rattus norvegicus [38] = organism: Rattus norvegicus; test: Regional uptake of [18F]AFA in hypothalamus of rat pretreated with compound citalopram; n=3; assay type: functional, organism-based; summary of the method: as §2
[39] = biological target: Sodium-dependent serotonin transporter (Rattus norvegicus) (UniProt P31652); test: Specific binding of [18F]AFA in rat hypothalamus after nisoxetine treatment; n=3; assay type: functional, tissue-based; summary of the method: as §1
Rattus norvegicus [40] = organism: Rattus norvegicus; test: Regional uptake of [18F]-AFA in blood of rat pretreated with compound citalopram; n=3; assay type: functional, organism-based; summary of the method: as §2
[41] = biological target: Sodium-dependent serotonin transporter (Rattus norvegicus) (UniProt P31652); test: Specific binding of [18F]AFA in rat hippocampus after GBR-12935 treatment; n=3; assay type: functional, tissue-based; summary of the method: as §1
Rattus norvegicus [42] = organism: Rattus norvegicus; test: Regional uptake of [18F]AFA in cerebellum of rat pretreated with compound 7c; n=3; assay type: functional, organism-based
[43] = biological target: Sodium-dependent serotonin transporter (Rattus norvegicus) (UniProt P31652); test: Specific binding of [18F]AFA in rat frontal cortex after nisoxetine treatment; n=3; assay type: functional, tissue-based; summary of the method: as §1
Rattus norvegicus [44] = organism: Rattus norvegicus; test: Regional uptake of [18F]AFA in hippocampus of rat pretreated with compound 7c; n=3; assay type: functional, organism-based
Rattus norvegicus [45] = organism: Rattus norvegicus; test: Regional uptake of [18F]AFA in hippocampus of rat pretreated with compound nisoxetine; n=3; assay type: functional, organism-based; summary of the method: as §2
Rattus norvegicus [46] = organism: Rattus norvegicus; test: Regional uptake of [18F]AFA in hippocampus of rat pretreated with compound GBR-12935; n=3; assay type: functional, organism-based; summary of the method: as §2
Rattus norvegicus [47] = organism: Rattus norvegicus; test: Regional uptake of [18F]AFA in hypothalamus of rat pretreated with compound GBR-12935; n=3; assay type: functional, organism-based; summary of the method: as §2
Rattus norvegicus [48] = organism: Rattus norvegicus; test: Regional uptake of [18F]AFA in blood of rat pretreated with compound nisoxetine; n=3; assay type: functional, organism-based; summary of the method: as §2

CN(C)Cc1ccccc1Sc1ccc(F)cc1N
Uptake (Rattus norvegicus [1]): 0.12 %ID/g
Specific binding [2]: 0.81 %ID/g
Uptake (Rattus norvegicus [3]): 0.31 %ID/g
Uptake (Rattus norvegicus [4]): 0.09 %ID/g
Specific binding [5]: 0.98 %ID/g
Specific binding [6]: 4.09 %ID/g
Uptake (Rattus norvegicus [7]): 0.15 %ID/g
Uptake (Rattus norvegicus [8]): 0.33 %ID/g
Uptake (Rattus norvegicus [9]): 0.09 %ID/g
Uptake (Rattus norvegicus [10]): 0.06 %ID/g
Uptake (Rattus norvegicus [11]): 0.36 %ID/g
Specific binding (dimensionless ratio) [12]: 4.92
Uptake (Rattus norvegicus [13]): 0.47 %ID/g
Specific binding [14]: 2.81 %ID/g
Specific binding [15]: 2.23 %ID/g
Specific binding [16]: 0.64 %ID/g
Specific binding [17]: 3.53 %ID/g
Uptake (Rattus norvegicus [18]): 0.13 %ID/g
Uptake (Rattus norvegicus [19]): 0.07 %ID/g
Specific binding [20]: 0.89 %ID/g
Specific binding [21]: 2.45 %ID/g
Specific binding [22]: 1.96 %ID/g
Uptake (Rattus norvegicus [23]): 0.14 %ID/g
Uptake (Rattus norvegicus [24]): 0.36 %ID/g
Uptake (Rattus norvegicus [25]): 0.28 %ID/g
Uptake (Rattus norvegicus [26]): 0.13 %ID/g
Uptake (Rattus norvegicus [27]): 0.09 %ID/g
Uptake (Rattus norvegicus [28]): 0.11 %ID/g
Specific binding [29]: 0.6 %ID/g
Uptake (Rattus norvegicus [30]): 0.48 %ID/g
Specific binding [31]: 4.57 %ID/g
Uptake (Rattus norvegicus [32]): 0.1 %ID/g
Specific binding (dimensionless ratio) [33]: 5.61
Specific binding [34]: 4.3 %ID/g
Specific binding [35]: 2.56 %ID/g
Specific binding [36]: 0.65 %ID/g
Uptake (Rattus norvegicus [37]): 0.11 %ID/g
Uptake (Rattus norvegicus [38]): 0.1 %ID/g
Specific binding [39]: 3.82 %ID/g
Uptake (Rattus norvegicus [40]): 0.08 %ID/g
Specific binding [41]: 2.21 %ID/g
Uptake (Rattus norvegicus [42]): 0.06 %ID/g
Specific binding [43]: 2.88 %ID/g
Uptake (Rattus norvegicus [44]): 0.13 %ID/g
Uptake (Rattus norvegicus [45]): 0.28 %ID/g
Uptake (Rattus norvegicus [46]): 0.28 %ID/g
Uptake (Rattus norvegicus [47]): 0.43 %ID/g
Uptake (Rattus norvegicus [48]): 0.1 %ID/g
